According to ChEMBL document CHEMBL4689842, “EUbOPEN Chemogenomics Library wave 1” (2021):

Test system: Fibroblast
Assay: Multiplex assay against human fibroblast
Type: toxicity, cell-based
Summary of the method: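 On a CQ1 microscope at 37°C and 5% CO2, live cells were imaged after compound addition. They had been stained at seeding with Hoechst33342, BioTracker Green Microtubule Cytoskeleton Dye, MitoTracker Red and Annexin V Alexa Fluor 680. CellPathfinder machine-learning gating assigned cells to Hoechst high-intensity objects or normal cells, normal cells to healthy, pyknosed or fragmented nuclei, and pyknosed cells to mitotic or apoptotic. Tubulin, mitochondrial-mass and membrane-permeability phenotypes are per cents of healthy-nucleus cells.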

[1] = 12 h, 1 µM, compound concentration 1 uM, replicate 1
[2] = 12 h, 1 µM, compound concentration 1 uM, replicate 2
[3] = 12 h, 10 µM, compound concentration 10 uM, replicate 1
[4] = 12 h, 10 µM, compound concentration 10 uM, replicate 2
[5] = 24 h, 1 µM, compound concentration 1 uM, replicate 1
[6] = 24 h, 1 µM, compound concentration 1 uM, replicate 2
[7] = 24 h, 10 µM, compound concentration 10 uM, replicate 1
[8] = 24 h, 10 µM, compound concentration 10 uM, replicate 2
[9] = 48 h, 1 µM, compound concentration 1 uM, replicate 1
[10] = 48 h, 1 µM, compound concentration 1 uM, replicate 2
[11] = 48 h, 10 µM, compound concentration 10 uM, replicate 1
[12] = 48 h, 10 µM, compound concentration 10 uM, replicate 2

Which “Population Apoptotic (%)” value [1] does the source give for `CNc1nc(NCc2ccc(NS(C)(=O)=O)cc2Cl)cc(-c2ccccn2)n1` here?
Its value is 70%.

And the “Population Fragmented Nuclei (%)” value [1]?
The value was 22%.

And the “Population Healthy Nuclei (%)” value [1]?
Its value is 41%.

What about the “Population Hoechst High Intensity Objects (%)” value [1] of the same molecule?
The value was 7%.

What about the “Population Membrane Permeable-Phenotype (%)” value [1] of the same molecule?
Its value is 22%.

What about the “Population Mitochondria Different-Phenotype (%)” value [1] of the same molecule?
Its value is 4%.

What about the “Population Mitotic Cells (%)” value [1] of the same molecule?
The value was 29%.

And the “Population Normal (%)” value [1]?
The value was 92%.

And the “Population Pyknosed Nuclei (%)” value [1]?
Its value is 36%.

What about the “Population Tubulin-Different-Phenotype (%)” value [1] of the same molecule?
Its value is 41%.

What about the “Total Cell Count” value [1] of the same molecule?
Its value is 164.

What about the “Population Apoptotic (%)” value [2] of the same molecule?
The value was 33%.

What about the “Population Fragmented Nuclei (%)” value [2] of the same molecule?
Its value is 11%.

What about the “Population Healthy Nuclei (%)” value [2] of the same molecule?
The value was 82%.

What about the “Population Hoechst High Intensity Objects (%)” value [2] of the same molecule?
Its value is 8%.

And the “Population Membrane Permeable-Phenotype (%)” value [2]?
Its value is 0%.

What about the “Population Mitochondria Different-Phenotype (%)” value [2] of the same molecule?
Its value is 9%.

What about the “Population Mitotic Cells (%)” value [2] of the same molecule?
Its value is 66%.

What about the “Population Normal (%)” value [2] of the same molecule?
The value was 91%.

And the “Population Pyknosed Nuclei (%)” value [2]?
The value was 5%.

What about the “Population Tubulin-Different-Phenotype (%)” value [2] of the same molecule?
The value was 11%.

What about the “Total Cell Count” value [2] of the same molecule?
The value was 61.

What about the “Population Apoptotic (%)” value [3] of the same molecule?
The value was 60%.

What about the “Population Fragmented Nuclei (%)” value [3] of the same molecule?
The value was 23%.

What about the “Population Healthy Nuclei (%)” value [3] of the same molecule?
The value was 39%.

What about the “Population Hoechst High Intensity Objects (%)” value [3] of the same molecule?
Its value is 17%.

And the “Population Membrane Permeable-Phenotype (%)” value [3]?
Its value is 21%.

What about the “Population Mitochondria Different-Phenotype (%)” value [3] of the same molecule?
The value was 15%.

And the “Population Mitotic Cells (%)” value [3]?
Its value is 39%.

What about the “Population Normal (%)” value [3] of the same molecule?
The value was 82%.

And the “Population Pyknosed Nuclei (%)” value [3]?
The value was 36%.

And the “Population Tubulin-Different-Phenotype (%)” value [3]?
The value was 82%.

What about the “Total Cell Count” value [3] of the same molecule?
The value was 142.

And the “Population Apoptotic (%)” value [4]?
The value was 57%.

What about the “Population Fragmented Nuclei (%)” value [4] of the same molecule?
Its value is 6%.

And the “Population Healthy Nuclei (%)” value [4]?
The value was 81%.

And the “Population Hoechst High Intensity Objects (%)” value [4]?
The value was 9%.

What about the “Population Membrane Permeable-Phenotype (%)” value [4] of the same molecule?
Its value is 12%.

What about the “Population Mitochondria Different-Phenotype (%)” value [4] of the same molecule?
Its value is 32%.

What about the “Population Mitotic Cells (%)” value [4] of the same molecule?
Its value is 42%.

What about the “Population Normal (%)” value [4] of the same molecule?
Its value is 90%.

What about the “Population Pyknosed Nuclei (%)” value [4] of the same molecule?
The value was 11%.

What about the “Population Tubulin-Different-Phenotype (%)” value [4] of the same molecule?
The value was 30%.

And the “Total Cell Count” value [4]?
Its value is 56.

And the “Population Apoptotic (%)” value [5]?
The value was 70%.

And the “Population Fragmented Nuclei (%)” value [5]?
The value was 25%.

And the “Population Healthy Nuclei (%)” value [5]?
The value was 53%.

What about the “Population Hoechst High Intensity Objects (%)” value [5] of the same molecule?
The value was 11%.

What about the “Population Membrane Permeable-Phenotype (%)” value [5] of the same molecule?
The value was 23%.

What about the “Population Mitochondria Different-Phenotype (%)” value [5] of the same molecule?
Its value is 7%.

And the “Population Mitotic Cells (%)” value [5]?
Its value is 29%.

And the “Population Normal (%)” value [5]?
The value was 88%.

What about the “Population Pyknosed Nuclei (%)” value [5] of the same molecule?
Its value is 20%.

And the “Population Tubulin-Different-Phenotype (%)” value [5]?
Its value is 43%.

And the “Total Cell Count” value [5]?
Its value is 169.

What about the “Population Apoptotic (%)” value [6] of the same molecule?
Its value is 25%.

What about the “Population Fragmented Nuclei (%)” value [6] of the same molecule?
The value was 8%.

What about the “Population Healthy Nuclei (%)” value [6] of the same molecule?
The value was 85%.

What about the “Population Hoechst High Intensity Objects (%)” value [6] of the same molecule?
Its value is 1%.

What about the “Population Membrane Permeable-Phenotype (%)” value [6] of the same molecule?
Its value is 0%.

What about the “Population Mitochondria Different-Phenotype (%)” value [6] of the same molecule?
Its value is 11%.

What about the “Population Mitotic Cells (%)” value [6] of the same molecule?
Its value is 75%.

What about the “Population Normal (%)” value [6] of the same molecule?
Its value is 98%.

What about the “Population Pyknosed Nuclei (%)” value [6] of the same molecule?
The value was 5%.

What about the “Population Tubulin-Different-Phenotype (%)” value [6] of the same molecule?
Its value is 11%.

What about the “Total Cell Count” value [6] of the same molecule?
The value was 67.

And the “Population Apoptotic (%)” value [7]?
The value was 64%.

What about the “Population Fragmented Nuclei (%)” value [7] of the same molecule?
The value was 31%.

And the “Population Healthy Nuclei (%)” value [7]?
The value was 46%.

What about the “Population Hoechst High Intensity Objects (%)” value [7] of the same molecule?
Its value is 27%.

What about the “Population Membrane Permeable-Phenotype (%)” value [7] of the same molecule?
The value was 18%.

And the “Population Mitochondria Different-Phenotype (%)” value [7]?
Its value is 18%.

What about the “Population Mitotic Cells (%)” value [7] of the same molecule?
The value was 35%.

What about the “Population Normal (%)” value [7] of the same molecule?
The value was 72%.

What about the “Population Pyknosed Nuclei (%)” value [7] of the same molecule?
Its value is 22%.

And the “Population Tubulin-Different-Phenotype (%)” value [7]?
Its value is 77%.

What about the “Total Cell Count” value [7] of the same molecule?
The value was 174.

What about the “Population Apoptotic (%)” value [8] of the same molecule?
Its value is 50%.

And the “Population Fragmented Nuclei (%)” value [8]?
Its value is 20%.

What about the “Population Healthy Nuclei (%)” value [8] of the same molecule?
Its value is 66%.

And the “Population Hoechst High Intensity Objects (%)” value [8]?
The value was 10%.

What about the “Population Membrane Permeable-Phenotype (%)” value [8] of the same molecule?
Its value is 4%.

And the “Population Mitochondria Different-Phenotype (%)” value [8]?
Its value is 26%.

And the “Population Mitotic Cells (%)” value [8]?
The value was 50%.

What about the “Population Normal (%)” value [8] of the same molecule?
Its value is 89%.

What about the “Population Pyknosed Nuclei (%)” value [8] of the same molecule?
Its value is 12%.

And the “Population Tubulin-Different-Phenotype (%)” value [8]?
Its value is 17%.

What about the “Total Cell Count” value [8] of the same molecule?
Its value is 71.

And the “Population Apoptotic (%)” value [9]?
The value was 77%.

And the “Population Fragmented Nuclei (%)” value [9]?
The value was 29%.

And the “Population Healthy Nuclei (%)” value [9]?
The value was 63%.

And the “Population Hoechst High Intensity Objects (%)” value [9]?
The value was 17%.

And the “Population Membrane Permeable-Phenotype (%)” value [9]?
Its value is 23%.

What about the “Population Mitochondria Different-Phenotype (%)” value [9] of the same molecule?
Its value is 7%.

What about the “Population Mitotic Cells (%)” value [9] of the same molecule?
Its value is 22%.

And the “Population Normal (%)” value [9]?
Its value is 82%.

And the “Population Pyknosed Nuclei (%)” value [9]?
Its value is 7%.

And the “Population Tubulin-Different-Phenotype (%)” value [9]?
The value was 46%.

And the “Total Cell Count” value [9]?
The value was 155.

And the “Population Apoptotic (%)” value [10]?
Its value is 50%.

And the “Population Fragmented Nuclei (%)” value [10]?
The value was 28%.

What about the “Population Healthy Nuclei (%)” value [10] of the same molecule?
Its value is 69%.

What about the “Population Hoechst High Intensity Objects (%)” value [10] of the same molecule?
The value was 8%.

What about the “Population Membrane Permeable-Phenotype (%)” value [10] of the same molecule?
The value was 4%.

What about the “Population Mitochondria Different-Phenotype (%)” value [10] of the same molecule?
The value was 2%.

What about the “Population Mitotic Cells (%)” value [10] of the same molecule?
Its value is 50%.

What about the “Population Normal (%)” value [10] of the same molecule?
The value was 91%.

And the “Population Pyknosed Nuclei (%)” value [10]?
Its value is 2%.

What about the “Population Tubulin-Different-Phenotype (%)” value [10] of the same molecule?
Its value is 38%.

What about the “Total Cell Count” value [10] of the same molecule?
Its value is 105.

What about the “Population Apoptotic (%)” value [11] of the same molecule?
Its value is 70%.

What about the “Population Fragmented Nuclei (%)” value [11] of the same molecule?
The value was 29%.

What about the “Population Healthy Nuclei (%)” value [11] of the same molecule?
The value was 61%.

What about the “Population Hoechst High Intensity Objects (%)” value [11] of the same molecule?
The value was 36%.

And the “Population Membrane Permeable-Phenotype (%)” value [11]?
The value was 20%.

What about the “Population Mitochondria Different-Phenotype (%)” value [11] of the same molecule?
The value was 12%.

And the “Population Mitotic Cells (%)” value [11]?
Its value is 30%.

And the “Population Normal (%)” value [11]?
Its value is 63%.

And the “Population Pyknosed Nuclei (%)” value [11]?
The value was 9%.

And the “Population Tubulin-Different-Phenotype (%)” value [11]?
The value was 84%.

What about the “Total Cell Count” value [11] of the same molecule?
The value was 168.

What about the “Population Apoptotic (%)” value [12] of the same molecule?
The value was 100%.

And the “Population Fragmented Nuclei (%)” value [12]?
The value was 27%.

And the “Population Healthy Nuclei (%)” value [12]?
Its value is 71%.

What about the “Population Hoechst High Intensity Objects (%)” value [12] of the same molecule?
Its value is 41%.

What about the “Population Membrane Permeable-Phenotype (%)” value [12] of the same molecule?
Its value is 15%.

And the “Population Mitochondria Different-Phenotype (%)” value [12]?
Its value is 3%.

And the “Population Mitotic Cells (%)” value [12]?
Its value is 0%.

What about the “Population Normal (%)” value [12] of the same molecule?
The value was 58%.

And the “Population Pyknosed Nuclei (%)” value [12]?
Its value is 1%.

And the “Population Tubulin-Different-Phenotype (%)” value [12]?
Its value is 79%.

And the “Total Cell Count” value [12]?
Its value is 203.
